Measurements: ChEMBL document CHEMBL1123920, “Leukotriene D4 antagonists and 5-lipoxygenase inhibitors. Synthesis of benzoheterocyclic [(methoxyphenyl)amino]oxoalkanoic acid esters” (J Med Chem, 1987)
Values belong to the molecule of their own block, whether it stands above or below them.

How the values were obtained:
[1] = target: T1, Polyunsaturated fatty acid 5-lipoxygenase (Rattus norvegicus, UniProt P12527); experiment: (§1) Ability to inhibit Lipoxygenase in vitro was determined
T1 sequence (P12527 whole entry): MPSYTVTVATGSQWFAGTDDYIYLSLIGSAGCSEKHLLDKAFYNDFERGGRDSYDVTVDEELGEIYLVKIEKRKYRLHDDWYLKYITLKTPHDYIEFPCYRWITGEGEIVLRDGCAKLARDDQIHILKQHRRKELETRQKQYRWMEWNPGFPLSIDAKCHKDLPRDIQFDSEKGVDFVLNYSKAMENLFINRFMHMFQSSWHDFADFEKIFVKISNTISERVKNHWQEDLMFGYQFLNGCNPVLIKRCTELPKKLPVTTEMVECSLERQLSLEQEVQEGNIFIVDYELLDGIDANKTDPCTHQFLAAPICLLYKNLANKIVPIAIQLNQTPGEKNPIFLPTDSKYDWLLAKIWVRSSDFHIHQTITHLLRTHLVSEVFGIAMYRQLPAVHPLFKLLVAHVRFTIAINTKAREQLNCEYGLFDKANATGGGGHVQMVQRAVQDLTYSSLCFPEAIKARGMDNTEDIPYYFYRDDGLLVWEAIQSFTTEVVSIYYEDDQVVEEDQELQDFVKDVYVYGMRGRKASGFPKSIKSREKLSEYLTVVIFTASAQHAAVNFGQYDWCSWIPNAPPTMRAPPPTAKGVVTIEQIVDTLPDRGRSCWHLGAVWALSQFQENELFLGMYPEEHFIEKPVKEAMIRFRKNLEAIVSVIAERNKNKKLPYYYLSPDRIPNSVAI

Cavia porcellus = experiment: Ability to inhibit the Ovalbumin induced bronchospasm in guinea pig was determined in vivo at a dose of 50 mg/kg id; type: functional; conditions: route intraduodenal
In short: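 Guinea pigs were challenged with LTD4 or ovalbumin to induce bronchospasm, and test agent was given intraduodenally. Read-out is percent inhibition of bronchospasm. Significance uses a two-tailed Student's t test (p < 0.05). N is the number of treated animals.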

Rattus norvegicus [2] = species on record: Rattus norvegicus; experiment: Tested for metabolic activation counted as mean number of revertants in strains TA98, TA100, TA1535, and TA1538, three plates per treatment at 0.5 mg per plate, with activation provided by S-9 rat liver homogenates in Ames test; type: functional, organism-based
Rattus norvegicus [3] = species on record: Rattus norvegicus; experiment: Tested for metabolic activation counted as mean number of revertants in strains TA98, TA100, TA1535, and TA1538, three plates per treatment at 0.15 mg per plate, without activation in the absence of S-9 rat liver homogenates in Ames test; type: functional, organism-based
Rattus norvegicus [4] = species on record: Rattus norvegicus; experiment: Tested for metabolic activation counted as mean number of revertants in strains TA98, TA100, TA1535, and TA1538, three plates per treatment at 0.005 mg per plate, without activation in the absence of S-9 rat liver homogenates in Ames test; type: functional, organism-based
Rattus norvegicus [5] = species on record: Rattus norvegicus; experiment: Tested for metabolic activation counted as mean number of revertants in strains TA98, TA100, TA1535, and TA1538, three plates per treatment at 0.005 mg per plate, with activation provided by S-9 rat liver homogenates in Ames test; type: functional, organism-based
Rattus norvegicus [6] = species on record: Rattus norvegicus; experiment: Tested for metabolic activation counted as mean number of revertants in strains TA98, TA100, TA1535, and TA1538, three plates per treatment at 0.15 mg per plate, with activation provided by S-9 rat liver homogenates in Ames test; type: functional, organism-based
[7] = system: Cysteinyl leukotriene receptor (Cavia porcellus); experiment: Inhibition of LTD4 induced bronchospasm in guinea pig was determined in at 50 mg/kg i.d.
Rattus norvegicus [8] = species on record: Rattus norvegicus; experiment: Tested for metabolic activation counted as mean number of revertants in strains TA98, TA100, TA1535, and TA1538, three plates per treatment at 0.05 mg per plate, without activation in the absence of S-9 rat liver homogenates in Ames test; type: functional, organism-based
Rattus norvegicus [9] = species on record: Rattus norvegicus; experiment: Tested for metabolic activation counted as mean number of revertants in strains TA98, TA100, TA1535, and TA1538, three plates per treatment at 0.015 mg per plate, without activation in the absence of S-9 rat liver homogenates in Ames test; type: functional, organism-based
Rattus norvegicus [10] = species on record: Rattus norvegicus; experiment: Tested for metabolic activation counted as mean number of revertants in strains TA98, TA100, TA1535, and TA1538, three plates per treatment at 0.015 mg per plate, with activation provided by S-9 rat liver homogenates in Ames test; type: functional, organism-based
Rattus norvegicus [11] = species on record: Rattus norvegicus; experiment: Tested for metabolic activation counted as mean number of revertants in strains TA98, TA100, TA1535, and TA1538, three plates per treatment at 0.05 mg per plate, with activation provided by S-9 rat liver homogenates in Ames test; type: functional, organism-based
[12] = target: T2, Polyunsaturated fatty acid 5-lipoxygenase (Rattus norvegicus) (UniProt P12527); experiment: Ability to inhibit Lipoxygenase in vitro was determined; NA is <50% inhibition at 100 uM
T2 sequence (whole entry): T1 sequence (P12527 whole entry)
In short: (§2)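 Source is rat polymorphonuclear leukocyte (PMN) 5-lipoxygenase. IC50 values come from nonlinear regression analysis, significant at p < 0.05.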

[13] = target: T2, Polyunsaturated fatty acid 5-lipoxygenase (Rattus norvegicus); experiment: Ability to inhibit the rat Lipoxygenase in vitro was determined; NA is <50% inhibition at 100 uM; in short: as §2
Rattus norvegicus [14] = species on record: Rattus norvegicus; experiment: Tested for metabolic activation counted as mean number of revertants in strains TA98, TA100, TA1535, and TA1538, three plates per treatment at 2.0 mg per plate, without activation in the absence of S-9 rat liver homogenates in Ames test; type: functional, organism-based
Rattus norvegicus [15] = species on record: Rattus norvegicus; experiment: Tested for metabolic activation counted as mean number of revertants in strains TA98, TA100, TA1535, and TA1538, three plates per treatment at 0.6 mg per plate, without activation in the absence of S-9 rat liver homogenates in Ames test; type: functional, organism-based
Rattus norvegicus [16] = species on record: Rattus norvegicus; experiment: Tested for metabolic activation counted as mean number of revertants in strains TA98, TA100, TA1535, and TA1538, three plates per treatment at 0.6 mg per plate, with activation provided by S-9 rat liver in Ames test; type: functional
Rattus norvegicus [17] = species on record: Rattus norvegicus; experiment: Tested for metabolic activation counted as mean number of revertants in strains TA98, TA100, TA1535, and TA1538, three plates per treatment at 0.06 mg per plate, without activation in the absence of S-9 rat liver homogenates in Ames test; type: functional, organism-based
Rattus norvegicus [18] = species on record: Rattus norvegicus; experiment: Tested for metabolic activation counted as mean number of revertants in strains TA98, TA100, TA1535, and TA1538, three plates per treatment at 0.2 mg per plate, without activation in the absence of S-9 rat liver homogenates in Ames test; type: functional, organism-based
Rattus norvegicus [19] = species on record: Rattus norvegicus; experiment: Tested for metabolic activation counted as mean number of revertants in strains TA98, TA100, TA1535, and TA1538, three plates per treatment at 0.2 mg per plate, with activation provided by S-9 rat liver in Ames test; type: functional
Rattus norvegicus [20] = species on record: Rattus norvegicus; experiment: Tested for metabolic activation counted as mean number of revertants in strains TA98, TA100, TA1535, and TA1538, three plates per treatment at 2.0 mg per plate, with activation provided by S-9 rat liver homogenates in Ames test; type: functional, organism-based
Rattus norvegicus [21] = species on record: Rattus norvegicus; experiment: Tested for metabolic activation counted as mean number of revertants in three plates per treatment at 0.06 mg per plate, with activation provided by S-9 rat liver homogenates in Ames test; type: functional, organism-based
Rattus norvegicus [22] = species on record: Rattus norvegicus; experiment: Tested for metabolic activation counted as mean number of revertants in three plates per treatment at 0.02 mg per plate, with activation provided by S-9 rat liver homogenates in Ames test; type: functional, organism-based
Rattus norvegicus [23] = species on record: Rattus norvegicus; experiment: Tested for metabolic activation counted as mean number of revertants in strains TA98, TA100, TA1535, and TA1538, three plates per treatment at 0.02 mg per plate, without activation in the absence of S-9 rat liver homogenates in Ames test; type: functional, organism-based
[24] = target: T1, Polyunsaturated fatty acid 5-lipoxygenase; experiment: as §1; in short: as §2; remark: listed apart in the source
Rattus norvegicus [25] = species on record: Rattus norvegicus; experiment: Tested for metabolic activation counted as mean number of revertants in strains TA98, TA100, TA1535, and TA1538, three plates per treatment at 5.0 mg per plate, with activation provided by S-9 rat liver homogenates in Ames test; type: functional, organism-based
Rattus norvegicus [26] = species on record: Rattus norvegicus; experiment: Tested for metabolic activation counted as mean number of revertants in strains TA98, TA100, TA1535, and TA1538, three plates per treatment at 1.5 mg per plate, with activation provided by S-9 rat liver homogenates in Ames test; type: functional, organism-based
Rattus norvegicus [27] = species on record: Rattus norvegicus; experiment: Tested for metabolic activation counted as mean number of revertants in strains TA98, TA100, TA1535, and TA1538, three plates per treatment at 5.0 mg per plate, without activation in the absence of S-9 rat liver homogenates in Ames test; type: functional, organism-based
Rattus norvegicus [28] = species on record: Rattus norvegicus; experiment: Tested for metabolic activation counted as mean number of revertants in strains TA98, TA100, TA1535, and TA1538, three plates per treatment at 1.5 mg per plate, without activation in the absence of S-9 rat liver homogenates in Ames test; type: functional, organism-based

Compound: COC(=O)CCC(=O)N(C)c1cccc(OCc2nc3ccccc3s2)c1
IC50 [1]: 21 µM | inhibition in vivo at 50 mg/kg (Cavia porcellus): 19%

Compound: COC(=O)CCC(=O)N(O)c1cccc(OCc2ccc3ccccc3n2)c1
Mean no. of revertants (Rattus norvegicus [2]): 716 | Mean no. of revertants (Rattus norvegicus [3]): 31 | Mean no. of revertants (Rattus norvegicus [4]): 15 | Mean no. of revertants (Rattus norvegicus [5]): 13 | Mean no. of revertants (Rattus norvegicus [6]): 12 | inhibition [7]: 97% | Mean no. of revertants (Rattus norvegicus [8]): 13 | inhibition in vivo at 50 mg/kg (Cavia porcellus): 76% | Mean no. of revertants (Rattus norvegicus [9]): 9 | Mean no. of revertants (Rattus norvegicus [10]): 10 | Mean no. of revertants (Rattus norvegicus [11]): 16

Compound: COC(=O)CCC(=O)Nc1cccc(OCC(=O)Nc2ccccc2)c1
inhibition in vivo at 50 mg/kg (Cavia porcellus): 7% | inhibition [12]: < 50%

Compound: O=C1CCC(=O)N1c1cccc(OCc2nc3ccccc3s2)c1
inhibition in vivo at 50 mg/kg (Cavia porcellus): 18% | inhibition [12]: < 50%

Compound: CCCCCC(O)c1cccc(OCc2ccc3ccccc3n2)c1 (stereo not drawn) [REV-5901]
inhibition in vivo at 50 mg/kg (Cavia porcellus): 60.2%

Compound: COC(=O)CCC(=O)Nc1cccc(OCc2cc3ccccc3o2)c1
IC50 [1]: 17.9 µM | inhibition in vivo at 50 mg/kg (Cavia porcellus): 12%

Compound: COC(=O)CC(=O)Nc1cccc(OCc2nc3ccccc3s2)c1
IC50 [24]: 17 µM | inhibition in vivo at 50 mg/kg (Cavia porcellus): 58%

Compound: COC(=O)CCC(=O)Nc1cccc(OCc2ccc3ccccc3n2)c1
Mean no. of revertants (Rattus norvegicus [2]): 566 | Mean no. of revertants (Rattus norvegicus [3]): 25 | Mean no. of revertants (Rattus norvegicus [25]): 2880 | Mean no. of revertants (Rattus norvegicus [6]): 15 | Mean no. of revertants (Rattus norvegicus [8]): 24 | Mean no. of revertants (Rattus norvegicus [26]): 2770 | inhibition in vivo at 50 mg/kg (Cavia porcellus): 43% | Mean no. of revertants (Rattus norvegicus [27]): 2260 | Mean no. of revertants (Rattus norvegicus [28]): 2930 | Mean no. of revertants (Rattus norvegicus [11]): 15

Continued, in another order:

IC50 [1]: 27.1 µM
Compound: COC(=O)CCC(=O)Nc1cccc(Oc2nc3ccccc3s2)c1
inhibition in vivo at 50 mg/kg (Cavia porcellus): 7%

inhibition [13]: < 50%
Compound: Cn1c(COc2cccc(NC(=O)CCC(=O)O)c2)nc2ccccc21

inhibition [12]: < 50%
Compound: COC(=O)CCC(=O)Nc1cccc(OCc2ccccn2)c1

IC50 [1]: 19.1 µM
Compound: COC(=O)C1CC(=O)N(c2cccc(OCc3ccc4ccccc4n3)c2)C1 (stereo not drawn)
Mean no. of revertants (Rattus norvegicus [14]): 475 | Mean no. of revertants (Rattus norvegicus [15]): 421 | Mean no. of revertants (Rattus norvegicus [16]): 15 | Mean no. of revertants (Rattus norvegicus [17]): 13 | Mean no. of revertants (Rattus norvegicus [18]): 16 | Mean no. of revertants (Rattus norvegicus [19]): 10 | inhibition in vivo at 50 mg/kg (Cavia porcellus): 29% | Mean no. of revertants (Rattus norvegicus [20]): 84 | Mean no. of revertants (Rattus norvegicus [21]): 10 | Mean no. of revertants (Rattus norvegicus [22]): 12 | Mean no. of revertants (Rattus norvegicus [23]): 10
